From ChEMBL document CHEMBL3351898, “4-Aminoquinoline-pyrimidine hybrids: synthesis, antimalarial activity, heme binding and docking studies” (Eur J Med Chem, 2015) come the findings set out here.

SMILES strings stand for the structures. A value given as a limit tells only on which side of the number the result lay.

A short description of data set [1]: Selectivity index, ratio of IC50 for African green monkey Vero cells to IC50 for chloroquine-resistant Plasmodium falciparum W2. Format: toxicity, cell-based. The settings on record: read-out: Ratio IC50. The gist of the method:
(§1)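 Vero cells seeded at 25,000 cells/well and grown 24 h, then exposed to a range of compound concentrations for 48 h. Viability measured by Neutral Red uptake; IC50 from dose-response curves. SI calculated as Vero IC50 divided by antiplasmodial IC50 for the named strain.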

Data set [2] concerns Plasmodium berghei. Kind of data set: Antimalarial activity against Plasmodium berghei infected in mouse assessed as mean survival time at 100 mg/kg/day, po dosed on days 0, 1 and 2 post infection. Format: functional. The gist of the method: (§2)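 P. berghei-infected mice dosed orally with test agent at 11.1, 33.3 or 100 mg/kg, once daily for 3 days; vehicle and chloroquine controls. Mean survival time recorded; parasitemia on days 5 and 7 expressed as % suppression, taking mean vehicle-control parasitemia as 100%.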

In data set [3] the test system is Plasmodium falciparum. Description: Antimalarial activity against chloroquine-sensitive Plasmodium falciparum D6 assessed as inhibition of parasite growth after 72 hrs by parasite LDH release assay. Format: functional, organism-based. To be noted: D6, 72 h. The gist of the method:
(§3)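 Asexual P. falciparum cultures at 2% parasitemia and 2% hematocrit in RPMI 1640 with 10% human serum and amikacin were added to serially diluted compound. Plates were incubated 72 h at 37 °C under 90% N2/5% O2/5% CO2. Growth was read by pLDH: Malstat reagent 30 min at room temperature, then NBT/PES 1 h in the dark. IC50 taken from dose-response curves; chloroquine and pyrimethamine controls.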
A general note: LDH leaks from cells whose membrane has failed.

Data set [4] in a line: Resistance index, ratio of IC50 for chloroquine-resistant Plasmodium falciparum W2 to IC50 for chloroquine-sensitive Plasmodium falciparum D6. The data set is classed as functional.
Data set [5] in a line: Selectivity index, ratio of IC50 for African green monkey Vero cells to IC50 for chloroquine-sensitive Plasmodium falciparum D6. Format: toxicity, cell-based. To be noted: read-out: Ratio IC50. Summed up:
as §1

The test system of data set [6] is Vero. Description: Cytotoxicity against African green monkey Vero cells after 72 hrs by neutral red assay. The data set is classed as cell-based, Chlorocebus sabaeus. The settings on record: vero; in the assay text read “after 48 hrs” for “after 72 hrs”. The gist of the method: (§4)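 Vero cells (monkey kidney […]) were seeded at 25,000 cells/well and incubated 24 h, then exposed to a range of compound concentrations for 48 h. Viable cells were counted by Neutral Red assay, and IC50 was obtained from dose-response curves.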

Data set [7] concerns Plasmodium berghei. Description: Antimalarial activity against Plasmodium berghei infected in mouse assessed as reduction in parasitemia at 100 mg/kg/day, po dosed on days 0, 1 and 2 post infection measured on day 7. The settings on record: 168 h. The data set is classed as functional. The gist of the method: (§5)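 P. berghei-infected mice were given the compound orally at 11.1, 33.3 or 100 mg/kg × 3 days. Vehicle and chloroquine groups were included. Parasitemia was read on days 5 and 7, and % suppression was calculated with mean parasitemia in the vehicle control taken as 100%. Mean survival time was also recorded.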

Data set [8] has as its system Plasmodium berghei. Kind of data set: Antimalarial activity against Plasmodium berghei infected in mouse assessed as reduction in parasitemia at 100 mg/kg/day, po dosed on days 0, 1 and 2 post infection measured on day 5. The data set is classed as functional. To be noted: 120 h. The gist of the method: as §5
Data set [9] deals with Plasmodium berghei. Kind of data set: Antimalarial activity against Plasmodium berghei infected in mouse assessed as reduction in parasitemia at 11.1 mg/kg/day, po dosed on days 0, 1 and 2 post infection measured on day 5. The data set is classed as functional. To be noted: 120 h. Summed up: as §5
Data set [10] deals with Plasmodium berghei. Description: Antimalarial activity against Plasmodium berghei infected in mouse assessed as mean survival time at 33.3 mg/kg/day, po dosed on days 0, 1 and 2 post infection. Format: functional. The gist of the method: as §2
Data set [11] deals with Plasmodium berghei. Kind of data set: Antimalarial activity against Plasmodium berghei infected in mouse assessed as mean survival time at 11.1 mg/kg/day, po dosed on days 0, 1 and 2 post infection. The data set is classed as functional. The gist of the method:
as §2

The test system of data set [12] is Plasmodium falciparum. Description: Antimalarial activity against chloroquine-resistant Plasmodium falciparum W2 assessed as inhibition of parasite growth after 72 hrs by parasite LDH release assay. The data set is classed as functional, organism-based. To be noted: W2, 72 h. The gist of the method:
as §3

The subject of data set [13] is Vero. Description: Cytotoxicity against African green monkey Vero cells up to 20 uM after 72 hrs by neutral red assay. Format: cell-based. To be noted: chlorocebus sabaeus, 48 h, in the assay text read “48 hrs” for “72 hrs”. The gist of the method: as §4
Data set [14] has as its system Plasmodium berghei. Kind of data set: Antimalarial activity against Plasmodium berghei infected in mouse assessed as reduction in parasitemia at 33.3 mg/kg/day, po dosed on days 0, 1 and 2 post infection measured on day 7. Format: functional. The settings on record: 168 h. The gist of the method:
as §5

For data set [15], the system named is Plasmodium berghei. Description: Antimalarial activity against Plasmodium berghei infected in mouse assessed as reduction in parasitemia at 33.3 mg/kg/day, po dosed on days 0, 1 and 2 post infection measured on day 5. To be noted: 120 h. The data set is classed as functional. Summed up:
as §5

`COc1cc(Nc2ccnc(NCCNc3ccnc4cc(Cl)ccc34)n2)cc(OC)c1`: the results for the selectivity ratio in [1] and in data set [5] were above 345 and above 606, respectively. Also, the MST with Plasmodium berghei [2] stood at 9 days; in the data set on Plasmodium berghei [10], 8.6 days; in the data set on Plasmodium berghei [11], 5 days. The results for the IC50 with Plasmodium falciparum [3], in the data set on Vero [6] and in the data set on Plasmodium falciparum [12] were 33 nM, “Not Active” and 58 nM, respectively. In data set [4], the Ratio IC50 amounted to 1.75. Further, the inhibition in vivo – broadly, the relative decrease from the control value, in per cent – at 100 mg/kg/day with Plasmodium berghei [7] came out at 10.4%; in the data set on Plasmodium berghei [8] it was 42.1%. Also, in the data set with Plasmodium berghei [9], the inhibition in vivo at 11.1 mg/kg/day was found to be 1.77%. The Activity result in the data set with Vero [13] is reported as “Non-toxic”. Moreover, the inhibition in vivo at 33.3 mg/kg/day was 6.2% in the data set with Plasmodium berghei [14] and 15.1% in the data set with Plasmodium berghei [15].
